Test system: Fibroblast
Experiment: Multiplex assay against human fibroblast
Type: toxicity, cell-based
How it was run: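 Live cells carried four stains from seeding: Hoechst33342, BioTracker Green Microtubule Cytoskeleton Dye, MitoTracker Red and Annexin V Alexa Fluor 680. They were imaged on a CQ1 microscope at 37°C and 5% CO2 after compound addition. Using CellPathfinder machine-learning gating, cells were split into Hoechst high-intensity objects or normal cells, normal cells into healthy, pyknosed or fragmented nuclei, and pyknosed cells into mitotic or apoptotic; tubulin, mitochondrial-mass and membrane-permeability phenotypes are per cents of healthy-nucleus cells.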

[1] = 12 h, 1 µM, compound concentration 1 uM, replicate 1
[2] = 12 h, 1 µM, compound concentration 1 uM, replicate 2
[3] = 12 h, 10 µM, compound concentration 10 uM, replicate 1
[4] = 12 h, 10 µM, compound concentration 10 uM, replicate 2
[5] = 24 h, 1 µM, compound concentration 1 uM, replicate 1
[6] = 24 h, 1 µM, compound concentration 1 uM, replicate 2
[7] = 24 h, 10 µM, compound concentration 10 uM, replicate 1
[8] = 24 h, 10 µM, compound concentration 10 uM, replicate 2
[9] = 48 h, 1 µM, compound concentration 1 uM, replicate 1
[10] = 48 h, 1 µM, compound concentration 1 uM, replicate 2
[11] = 48 h, 10 µM, compound concentration 10 uM, replicate 1
[12] = 48 h, 10 µM, compound concentration 10 uM, replicate 2

CC(/C=C1\SC(=S)N(CCCC(=O)Nc2ccc(C(=O)O)c(O)c2)C1=O)=C\c1ccccc1
Population Apoptotic (%) [1]: 50% | Population Fragmented Nuclei (%) [1]: 14% | Population Healthy Nuclei (%) [1]: 71% | Population Hoechst High Intensity Objects (%) [1]: 2% | Population Membrane Permeable-Phenotype (%) [1]: 0% | Population Mitochondria Different-Phenotype (%) [1]: 2% | Population Mitotic Cells (%) [1]: 50% | Population Normal (%) [1]: 97% | Population Pyknosed Nuclei (%) [1]: 13% | Population Tubulin-Different-Phenotype (%) [1]: 28% | Total Cell Count [1]: 206 | Population Apoptotic (%) [2]: 33% | Population Fragmented Nuclei (%) [2]: 19% | Population Healthy Nuclei (%) [2]: 60% | Population Hoechst High Intensity Objects (%) [2]: 3% | Population Membrane Permeable-Phenotype (%) [2]: 13% | Population Mitochondria Different-Phenotype (%) [2]: 9% | Population Mitotic Cells (%) [2]: 66% | Population Normal (%) [2]: 96% | Population Pyknosed Nuclei (%) [2]: 19% | Population Tubulin-Different-Phenotype (%) [2]: 54% | Total Cell Count [2]: 157 | Population Apoptotic (%) [3]: 56% | Population Fragmented Nuclei (%) [3]: 15% | Population Healthy Nuclei (%) [3]: 70% | Population Hoechst High Intensity Objects (%) [3]: 2% | Population Membrane Permeable-Phenotype (%) [3]: 0% | Population Mitochondria Different-Phenotype (%) [3]: 5% | Population Mitotic Cells (%) [3]: 43% | Population Normal (%) [3]: 97% | Population Pyknosed Nuclei (%) [3]: 13% | Population Tubulin-Different-Phenotype (%) [3]: 44% | Total Cell Count [3]: 123 | Population Apoptotic (%) [4]: 40% | Population Fragmented Nuclei (%) [4]: 19% | Population Healthy Nuclei (%) [4]: 48% | Population Hoechst High Intensity Objects (%) [4]: 4% | Population Membrane Permeable-Phenotype (%) [4]: 8% | Population Mitotic Cells (%) [4]: 59% | Population Normal (%) [4]: 95% | Population Pyknosed Nuclei (%) [4]: 31% | Population Tubulin-Different-Phenotype (%) [4]: 54% | Total Cell Count [4]: 122 | Population Apoptotic (%) [5]: 54% | Population Fragmented Nuclei (%) [5]: 17% | Population Healthy Nuclei (%) [5]: 72% | Population Hoechst High Intensity Objects (%) [5]: 1% | Population Membrane Permeable-Phenotype (%) [5]: 2% | Population Mitochondria Different-Phenotype (%) [5]: 4% | Population Mitotic Cells (%) [5]: 45% | Population Normal (%) [5]: 98% | Population Pyknosed Nuclei (%) [5]: 10% | Population Tubulin-Different-Phenotype (%) [5]: 25% | Total Cell Count [5]: 208 | Population Apoptotic (%) [6]: 33% | Population Healthy Nuclei (%) [6]: 63% | Population Hoechst High Intensity Objects (%) [6]: 2% | Population Membrane Permeable-Phenotype (%) [6]: 5% | Population Mitochondria Different-Phenotype (%) [6]: 12% | Population Mitotic Cells (%) [6]: 66% | Population Normal (%) [6]: 97% | Population Pyknosed Nuclei (%) [6]: 19% | Population Tubulin-Different-Phenotype (%) [6]: 44% | Total Cell Count [6]: 144 | Population Apoptotic (%) [7]: 66% | Population Fragmented Nuclei (%) [7]: 11% | Population Healthy Nuclei (%) [7]: 81% | Population Hoechst High Intensity Objects (%) [7]: 0% | Population Membrane Permeable-Phenotype (%) [7]: 0% | Population Mitochondria Different-Phenotype (%) [7]: 4% | Population Mitotic Cells (%) [7]: 33% | Population Normal (%) [7]: 99% | Population Pyknosed Nuclei (%) [7]: 7% | Population Tubulin-Different-Phenotype (%) [7]: 25% | Total Cell Count [7]: 119 | Population Apoptotic (%) [8]: 53% | Population Fragmented Nuclei (%) [8]: 20% | Population Healthy Nuclei (%) [8]: 53% | Population Hoechst High Intensity Objects (%) [8]: 4% | Population Membrane Permeable-Phenotype (%) [8]: 11% | Population Mitotic Cells (%) [8]: 46% | Population Normal (%) [8]: 95% | Population Pyknosed Nuclei (%) [8]: 26% | Population Tubulin-Different-Phenotype (%) [8]: 70% | Total Cell Count [8]: 120 | Population Apoptotic (%) [9]: 78% | Population Fragmented Nuclei (%) [9]: 24% | Population Healthy Nuclei (%) [9]: 66% | Population Hoechst High Intensity Objects (%) [9]: 3% | Population Membrane Permeable-Phenotype (%) [9]: 1% | Population Mitochondria Different-Phenotype (%) [9]: 2% | Population Mitotic Cells (%) [9]: 21% | Population Normal (%) [9]: 96% | Population Pyknosed Nuclei (%) [9]: 9% | Population Tubulin-Different-Phenotype (%) [9]: 31% | Total Cell Count [9]: 216 | Population Apoptotic (%) [10]: 45% | Population Fragmented Nuclei (%) [10]: 29% | Population Healthy Nuclei (%) [10]: 56% | Population Hoechst High Intensity Objects (%) [10]: 1% | Population Membrane Permeable-Phenotype (%) [10]: 7% | Population Mitochondria Different-Phenotype (%) [10]: 6% | Population Mitotic Cells (%) [10]: 54% | Population Normal (%) [10]: 98% | Population Pyknosed Nuclei (%) [10]: 14% | Population Tubulin-Different-Phenotype (%) [10]: 44% | Total Cell Count [10]: 159 | Population Apoptotic (%) [11]: 46% | Population Fragmented Nuclei (%) [11]: 18% | Population Healthy Nuclei (%) [11]: 69% | Population Hoechst High Intensity Objects (%) [11]: 0% | Population Membrane Permeable-Phenotype (%) [11]: 0% | Population Mitochondria Different-Phenotype (%) [11]: 1% | Population Mitotic Cells (%) [11]: 53% | Population Normal (%) [11]: 100% | Population Pyknosed Nuclei (%) [11]: 12% | Population Tubulin-Different-Phenotype (%) [11]: 33% | Total Cell Count [11]: 124 | Population Apoptotic (%) [12]: 59% | Population Fragmented Nuclei (%) [12]: 34% | Population Healthy Nuclei (%) [12]: 46% | Population Hoechst High Intensity Objects (%) [12]: 3% | Population Membrane Permeable-Phenotype (%) [12]: 5% | Population Mitochondria Different-Phenotype (%) [12]: 5% | Population Mitotic Cells (%) [12]: 40% | Population Normal (%) [12]: 96% | Population Pyknosed Nuclei (%) [12]: 19% | Population Tubulin-Different-Phenotype (%) [12]: 58% | Total Cell Count [12]: 118

Source: ChEMBL document CHEMBL5058577, “EUbOPEN Chemogenomics Library 2 (Multiplex)” (2022)
